# In the library only some 3.1% were active in any assay of this set; here they are far more common.
# KCNQ1 block – inhibitors of human KCNQ1 channel, primary screen, cell-based, thallium flux, high-throughput; B-score at 10 µM; CHO-K1 KCNQ1, FluxOR thallium flux fluorescence; active compounds read high; Potassium voltage-gated channel subfamily KQT member 1 (Homo sapiens), P51787; hit rate 1.3% among 310,000; AID 2642, 2010;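 active = compounds whose thallium flux B-score, printed positive for inhibition, exceeds three library SD while starting fluorescence stays within three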;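 also: channel opened by potassium depolarization with thallium stimulus after 20 min compound exposure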
# KCNK9 block – KCNK9 potassium channel inhibitors, primary screen, HEK293 cells, thallium flux; B-score at 10 µM; hit rate 1.2% among 310,000; FluxOR thallium flux fluorescence; active compounds read low; Potassium channel subfamily K member 9 (Homo sapiens), Q9NPC2; AID 488922, 2010;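 active = ratio B-score over 3 SD below the library mean, with starting fluorescence within 5 SD of its mean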;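 also: negative B-score means less thallium flux so channel inhibition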
# Target sequence (Q9NPC2 whole entry, looked up): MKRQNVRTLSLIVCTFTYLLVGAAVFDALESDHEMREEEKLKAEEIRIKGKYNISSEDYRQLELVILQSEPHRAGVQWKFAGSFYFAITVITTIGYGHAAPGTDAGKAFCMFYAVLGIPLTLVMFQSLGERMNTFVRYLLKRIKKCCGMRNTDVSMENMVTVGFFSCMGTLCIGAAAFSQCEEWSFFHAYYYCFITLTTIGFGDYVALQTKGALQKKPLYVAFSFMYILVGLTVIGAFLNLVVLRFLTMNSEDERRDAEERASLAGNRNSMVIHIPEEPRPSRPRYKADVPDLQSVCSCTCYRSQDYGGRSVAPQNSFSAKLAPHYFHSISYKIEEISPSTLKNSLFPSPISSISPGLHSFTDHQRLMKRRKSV
# hERG rescue – hERG rescue from dofetilide block, primary screen, cell-based, CHO-hERG, FluxOR thallium flux, dofetilide IC70; dofetilide IC70 present; activation (rescue from dofetilide block), less the hit threshold, % at 10 µM; hit rate 0.51% among 310,000; AID 1511, 2009; Voltage-gated inwardly rectifying potassium channel KCNH2 (Homo sapiens), Q12809;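 active = activation above the mean of controls blocked by dofetilide plus 5 SD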;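 also: thallium influx through hERG after potassium depolarization seen as dye fluorescence rise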
# KCNQ1 pot – potentiators or activators of KCNQ1 channel, primary screen, cell-based, thallium flux, high-throughput; Potassium voltage-gated channel subfamily KQT member 1 (Homo sapiens), P51787; AID 2648, 2010; hit rate 0.35% among 310,000; CHO-K1 KCNQ1, thallium flux FluxOR fluorescence; active compounds read high; B-score at 10 µM;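 active = fluorescence ratio B-score, a plate-corrected score, at least three library SD, with initial intensity B-score within 5 SD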
#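 Schedule – 37 °C overnight plating, 90-min dark dye load, 20-min compound pretreatment · System – stable KCNQ1 CHO-K1 line · Probe or stimulus – thallium- and potassium-containing depolarizing buffer · Measured by – kinetic FluxOR fluorescence, 10 s baseline plus 110 s post-stimulus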
# KCNK3 inh – human KCNK3 channel inhibitors, primary screen, CHO cells, FluxOR thallium flux, B-score; FluxOR fluorescence; active compounds read low; B-score at 10 µM; hit rate 0.84% among 340,000; AID 602410, 2012;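 active = B-score under library mean minus 4 SD, starting fluorescence ratio at most library mean plus 5 SD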;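 also: more negative B-score means stronger inhibition of thallium flux through KCNK3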
# Hits are given with their value; – = inactive; · = no result shown.
SMILES,KCNQ1 block,KCNK9 block,hERG rescue,KCNQ1 pot,KCNK3 inh
CCN(CC)S(=O)(=O)c1cc(NC(=O)c2ccc(-n3cncn3)c([N+](=O)[O-])c2)ccc1C,–,–,–,–,–
Cc1nc2c(C(=O)N3CCN(c4ccccn4)CC3)cnn2c(C)c1Cc1cccc(Cl)c1,–,–,–,7,–
COc1ccccc1OCC(=O)Nc1oc(-c2ccccc2)c(-c2ccccc2)c1C#N,·,·,·,·,-9.38
O=C(NNC(=S)NC1CCCCC1)c1sc2ccccc2c1Cl,–,–,–,–,–
O=C(CSc1ccc(Cl)cc1)NNC(=O)c1ccco1,–,–,–,–,–
CCOc1ccc2[nH]c(=O)c(CN(CCN3CCCC3)C(=S)Nc3ccccc3OCC)cc2c1,–,–,–,10,–
CCNc1nc(SCCOc2ccc(C)cc2)nc(N(C)C)n1,–,–,–,–,–
CC(C)c1ccc(NC(=S)N(C)CCc2ccccn2)cc1,–,–,29.2,–,–
O=C(Nc1cccc(C(F)(F)F)c1)c1cccnc1,–,–,–,–,–
C/C(=N\NC(=O)CSc1nc(C)[nH]c1[N+](=O)[O-])c1ccc(F)cc1,–,–,–,–,–
CCCN1C(=O)SC(CC(=O)Nc2ccccc2)C1=O (configuration not stated),–,–,8.6,–,–
CCOC(=O)c1cc2c(=O)n3ccccc3nc2n(Cc2ccco2)c1=NC(=O)c1cccnc1,7,–,–,–,–
CCCCNC(=O)C(=O)Nc1cc2c3c(c1)CCC(=O)N3CCC2,–,–,–,–,–
CCc1ccc(/C(C)=N/NC(=O)CNC(=O)/C=C/c2ccco2)cc1,–,–,–,–,–
COc1cccc(C=NCCCN=Cc2cccc(OC)c2O)c1O,–,–,5.7,–,–
Cc1ccc2nc3c(cc(C(=O)NCc4ccco4)c(=N)n3C3CCCC3)c(=O)n2c1,8,–,–,–,–
O=C1N(Cc2ccccc2)CC2(Br)COCOC12O (configuration not stated),·,·,·,·,–
COc1ccc(-c2oc(NC(=O)CSc3ncn[nH]3)c(C#N)c2-c2ccc(OC)cc2)cc1,–,–,–,–,-13.4
O=C(Nc1cccc([N+](=O)[O-])c1)NC1CCS(=O)(=O)C1 (configuration not stated),10,–,–,–,–
COc1ccc(C(c2c[nH]c3ccccc23)c2c[nH]c3ccccc23)cc1O,7,–,–,–,–
O=C(CSc1ncc(C(F)(F)F)cc1Cl)N1CCN(S(=O)(=O)c2ccccc2)CC1,–,–,–,–,–
Nc1ccccc1-c1ccc([N+](=O)[O-])cc1,·,·,·,·,–
S=c1[nH]nc(-c2ccccc2)n1/N=C/c1ccc(-c2ccccc2Cl)o1,–,–,–,8,–
CCOC(=O)N1CCN(c2nc(N(c3ccccc3)c3ccccc3)nc(-n3ccnc3)n2)CC1,8,–,–,–,·
O=C(CCNC(=O)c1ccccc1Cl)Nc1ccccc1N1CCCC1,–,–,–,–,–
SMILES,KCNQ1 block,KCNK9 block,hERG rescue,KCNQ1 pot,KCNK3 inh
COc1ccc(C(=O)COC(=O)c2ccccc2NS(=O)(=O)c2ccc(O)c([N+](=O)[O-])c2)cc1,9,–,–,–,–
CCn1c(=O)n(CC)c2cc(N3CCCC3)c(NC(=O)c3cc(Cl)ccc3OC)cc21,–,–,–,–,–
CCOC(=O)c1cnc(SCCN2CCOCC2)nc1N,–,–,–,–,–
COc1ccc(OC)c(Nc2nc(-c3sc(N)nc3C)cs2)c1,–,-6.71,–,–,–
Cc1cccc(CCNC(=O)CNS(=O)(=O)c2ccc3nc(C)sc3c2)c1,–,–,–,–,–
CCN1C[C@@H]2[C@@H]3C(=O)N(C)C(=O)[C@@H]3[C@](CC)(C1=O)N2C(=O)c1ccc(C(C)(C)C)cc1,·,·,·,·,–
NC(=O)Cn1nnc(-c2ccc(NC(=O)c3ccc(F)cc3)cc2)n1,–,–,–,–,–
CC(OC(=O)c1cccc(-n2cnnn2)c1)c1nc2ccccc2c(=O)[nH]1 (configuration not stated),·,·,·,·,–
Cc1ccccc1NCC(=O)N/N=C/c1c(C)c(C(=O)c2ccc(Cl)cc2)n2ccccc12,7,–,–,–,–
COC(=O)c1c(NC(=O)CSc2ccccc2N)sc(C)c1C,–,-7.65,–,–,–
Cc1nc(SC(C)C(=O)Nc2cccc(C(F)(F)F)c2)c2c(C)c(C(=O)O)sc2n1 (configuration not stated),–,–,–,–,–
CCC(C)(C)n1nnnc1C(c1cccs1)N1CCCCC1 (configuration not stated),–,–,–,–,–
Cc1cccc2nc(CSCc3ccco3)cn12,–,–,–,–,–
CC/C(=N/NC(=O)c1ccc(Br)o1)c1ccc(Cl)cc1,–,–,–,10,–
Cc1ccc(-c2nc(CN(CC3CCC3)CC3CCCO3)c(C)o2)s1 (configuration not stated),–,-7.1,–,–,–
CC1(c2ccccc2)NC(=O)N(CC(=O)N2CCN(S(=O)(=O)c3cccc(C(F)(F)F)c3)CC2)C1=O (configuration not stated),·,·,·,·,–
CC1CCc2c(sc(NC(=O)c3ccccc3C(=O)O)c2C#N)C1 (configuration not stated),–,–,–,–,–
Cc1cc(Br)ccc1NC(=O)CNC(=O)Cn1ncc(Cl)c(Cl)c1=O,–,–,4.7,–,–
COc1cc(OC)c(OC)cc1CNC(=O)c1cc(=O)c2ccccc2o1,–,–,–,9,–
Cc1nnc(N/N=C/c2cc([N+](=O)[O-])c(N3CCC(C)CC3)cc2N2CCC(C)CC2)n1N,10,–,–,–,–
COc1ccc(/C=N/NC(=O)c2cccnc2)c2ccccc12,–,–,–,–,–
COC(=O)c1ccc(CO/N=C/c2cccc([N+](=O)[O-])c2)cc1,–,-6.7,–,–,–
COC(=O)c1sc(-c2ccccc2)cc1NC(=O)C1CC1,–,–,–,–,–
N#CC(C#N)=C1C=C2C=C(N3CCOCC3)CCC2CC1 (configuration not stated),6,–,–,–,–
Cc1c(CCOC(=O)CC23CC4CC(CC(C4)C2)C3)sc[n+]1CC(=O)c1ccccc1,6,–,–,–,–
SMILES,KCNQ1 block,KCNK9 block,hERG rescue,KCNQ1 pot,KCNK3 inh
COc1ccc(OCC(=O)NC2CCSc3ccccc32)cc1 (configuration not stated),·,·,·,·,–
Nc1ccccc1-n1c(=O)n(Cc2ccccc2F)c(=O)c2[nH]cnc21,–,–,–,–,–
O=C(Nc1ccc(F)cc1)c1ccc2snnc2c1,–,–,–,–,–
CCCCn1nnc(NC(=O)Cc2ccc(Cl)cc2)n1,–,–,6.0,–,–
O=C(/C=C/c1ccccc1)NCCc1nc2ccccc2[nH]1,–,–,–,–,–
COc1ccc(N2C(=O)c3cccc4c(N(C)CCO)ccc(c34)C2=O)cc1,7,–,–,–,–
